TAAR1 antagonist – antagonists of human TAAR1. Q96RJ0. CHO RD-HGA16 TAAR1, Fluo-8 calcium fluorescence, antagonist. inhibition, % at 3 µM. hit rate 1.5% among 360,000. AID 624466;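 active means inhibition above a per-plate cutoff, the mean inhibition of test compounds on that plate plus 3 SD, cut at about 49% in these data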;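 further: 0% = DMSO plus EC80 beta-PEA response and 100% = DMSO alone without agonist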
Target sequence (Q96RJ0 whole entry, looked up): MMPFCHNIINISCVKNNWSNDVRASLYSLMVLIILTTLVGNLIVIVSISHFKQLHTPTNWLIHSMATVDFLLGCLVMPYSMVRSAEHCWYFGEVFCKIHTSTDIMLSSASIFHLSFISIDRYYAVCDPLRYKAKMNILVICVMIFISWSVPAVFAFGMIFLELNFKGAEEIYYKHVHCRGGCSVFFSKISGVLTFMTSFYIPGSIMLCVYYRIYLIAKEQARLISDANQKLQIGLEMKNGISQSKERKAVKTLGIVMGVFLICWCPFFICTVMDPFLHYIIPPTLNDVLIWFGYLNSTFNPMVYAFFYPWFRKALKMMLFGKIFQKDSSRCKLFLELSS
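System: CHO RD-HGA16 cells bearing hTAAR1. Reagent: EC80 β-phenethylamine stimulus. Schedule: seeding 17-24 h prior, 75-min 37 °C, 30-min RT dye loading. Signal: Fluo-8 intracellular calcium dye fluorescence, real-time kinetic reads. Read-out: % inhibition from peak post-agonist over basal fluorescence ratio. Benchmarks: vehicle wells and EC80 agonist wells. Replicates: n of 1.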
GPR7 antag – human neuropeptides B/W receptor 1 antagonism | hit rate 1.1% among 290,000 | GPR7-expressing cells, fluorescence antagonist assay | P48145 | inhibition, % at 4.4 µM; in the data active means inhibition above about 16%, passing the limit was not always enough;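 further: cells stimulated with the agonist NPW; 0% = agonist with vehicle and 100% = vehicle without agonist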
Target sequence (P48145 whole entry, looked up): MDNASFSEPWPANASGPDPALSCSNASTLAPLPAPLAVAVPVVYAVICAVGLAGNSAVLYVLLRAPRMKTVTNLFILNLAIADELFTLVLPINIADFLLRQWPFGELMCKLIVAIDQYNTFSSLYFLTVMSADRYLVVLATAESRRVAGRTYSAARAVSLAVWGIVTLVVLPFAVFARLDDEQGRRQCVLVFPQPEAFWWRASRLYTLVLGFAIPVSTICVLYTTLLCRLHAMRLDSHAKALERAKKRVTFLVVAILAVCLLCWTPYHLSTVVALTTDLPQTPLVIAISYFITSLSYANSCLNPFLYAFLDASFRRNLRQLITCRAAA
OX1R antag-1 – blocks the human orexin 1 receptor. O43613. CHO/OX1R cells, Fluo-8 calcium fluorescence, orexin A. hit rate 0.43% among 330,000. inhibition, % at 5 µM;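 active means inhibition above its plate's threshold, mean inhibition of all tested compounds on the plate plus 3 SD, cut at about 37% in these data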;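 further: 0% = orexin A challenge wells and 100% = SB-334867-A antagonist wells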
OX1R antag-2 – OX1R (human) antagonism; OX1R-expressing cells, FRET antagonist read-out; inhibition, % at 6.6 µM; hit rate 1.8% among 330,000; AID 485270; in the data active means inhibition mostly above about 38%, no sharp cut-off; inactive means mostly below about 40%;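 further: 0% = agonist challenge alone and 100% = reference antagonist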
CHO parental Ca – counter-screen for OX1R antagonists: effect in parental CHO cells; AID 463079; parental CHO-K1, ATP-induced calcium, Fluo-8 fluorescence; inhibition, % at 5.6 µM; hit rate 0.63% among 330,000;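 active means inhibition above that plate's mean sample inhibition plus 3 SD, cut at about 26% in these data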;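 further: 0% = ATP-challenged DMSO wells and 100% = DMSO wells without ATP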
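Test system: untransfected parental CHO cell line. Compound: one dose, 5.6 µM nominal. Detection: intracellular calcium via Fluo-8 no-wash fluorescent dye. Measure: % inhibition. Benchmarks: ATP-challenged DMSO wells low, unchallenged DMSO wells high.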
TAAR1 agonist – agonists of human TAAR1. hit rate 0.99% among 360,000. Q96RJ0. activation, % at 3 µM. CHO RD-HGA16 TAAR1, Fluo-8 calcium fluorescence; vehicle wells 0%, saturating PEA agonist 100%;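 active means activation above the mean activation of all test compounds in the run plus 3 SD, cut at about 38% in these data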
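test system = CHO RD-HGA16 cells carrying human TAAR1 plus Gα16 | schedule = 17-24 h seeding, 75 min 37 °C dye, 30 min RT | compound dosing = 3 µM single concentration | control set = DMSO and PEA EC100 | replicates = n 1 | signal = Fluo-8 fluorescence, 5 s baseline then 140 s kinetic read | measure = percent activation vs PEA EC100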
Numbers without * were called inactive; · = not tested or not shown. This is a sample that favours compounds with a hit; in the whole collection about 4.5% have one here.

SMILES	TAAR1 antagonist	GPR7 antag	OX1R antag-1	OX1R antag-2	CHO parental Ca	TAAR1 agonist
CC(=O)Nc1ccccc1OCC(=O)c1cc(C)n(Cc2cccs2)c1C	32	25*	55*	45	48*	24
CCc1ccc(Nc2nnc(SCC(=O)Nc3sccc3C(N)=O)s2)cc1	39	-9	-5	26	-25	15
COc1cc(/C=C2\SC(=S)NC2=O)ccc1OS(=O)(=O)c1ccccc1	·	-6	10	80*	11	·
COCC(=O)Nc1nc2ccccc2s1	12	1	-17	17	-3	4
COc1ccc(/C=C/C(=O)c2cc(F)ccc2OC(=O)c2ccc(OC)c(OC)c2)cc1OC	29	8	-14	25	12	8
O=S(=O)(NCc1csc(-c2ccccc2)n1)c1ccc(Cl)s1	-13	9	-2	27	3	-1
COc1cccc(C(=O)Nc2nc(-c3ccc(S(=O)(=O)N4CCOCC4)cc3)cs2)c1	50*	-1	-15	29	12	21
Cc1cc(C(=O)COC(=O)c2ccc(CO)cc2)c(C)n1CC1COc2ccccc2O1 (centres undefined)	50*	15	-7	6	2	23
CC(C)C(N)c1csc(NC(=O)Nc2ccc(OC(F)(F)F)cc2)n1 (centres undefined)	13	·	·	·	·	16
Cc1ccc(C(=O)N2NC(c3ccc(F)cc3)C3C(=O)N(c4ccc(C)c(C)c4)C(=O)C32)cc1 (centres undefined)	5	-6	2	2	-1	38*
CC(C)[C@H](NC(=O)CC1CCCC1)C(=O)N1CCC[C@H]1C(=O)NCc1ccccc1	-43	·	·	·	·	1
Cn1nnnc1Sc1ncnc2scc(-c3ccc([N+](=O)[O-])cc3)c12	22	·	1	39*	-8	4
COc1ccccc1NC(=O)COC(=O)c1cc(C)oc1C	-2	·	-1	18	-38	3
O=C(CSc1nnc(-c2c[nH]c3ccccc23)o1)N(Cc1ccccc1)c1ccc(F)cc1	·	2	14	52*	17	·
CCSc1cc(C)nc2c(-c3ccccc3)cnn12	-37	-12	-4	59*	-19	-1
COc1ccc(CCCNC(=O)C2Cc3c(-c4ccc5c(c4)OCO5)ccnc3O2)cc1 (centres undefined)	-13	·	·	·	·	-1
COc1ccc(NC(=O)Nc2ccc(F)c(Cl)c2)cc1	29	6	10	20	8	12
Fc1ccc(NCc2nnc(SCc3nnc(-c4ccccc4)o3)n2Cc2ccccc2)cc1	12	-15	73*	51	51*	11
O=S(=O)(NCc1csc(-c2cccnc2)n1)c1ccc(Cl)s1	-6	13	5	41*	-13	1
Cc1csc2c(N3CCN(S(=O)(=O)c4ccc(Cl)cc4)CC3)ncnc12	-17	-4	-11	9	-9	2
COC(=O)[C@]12C[C@H](CC(=O)NCCCN3CCCC3=O)C(=O)N(Cc3ccccc3)C1=C[C@H](C(C)C)O[C@@H]2C1CC1	0	·	·	·	·	1
N/C(=N\OC(=O)C1CC1)c1ccc([N+](=O)[O-])s1	8	-10	-13	56*	-2	16
COc1ccc(-n2nc3c(c2NC(=O)c2ccc(Br)o2)CS(=O)(=O)C3)cc1	0	-5	-16	52	-4	4
CCC(CC)N=C1NS(=O)(=O)c2cc([N+](=O)[O-])ccc21	7	-6	-7	55*	-12	3
CCOC(=O)[C@]12CCC=C1N(Cc1ccc(Cl)cc1Cl)C(=O)[C@H](CC(=O)NCc1ccccc1)C2	2	·	·	·	·	1
SMILES	TAAR1 antagonist	GPR7 antag	OX1R antag-1	OX1R antag-2	CHO parental Ca	TAAR1 agonist
CCOC(=O)[C@]12CCCC=C1N(Cc1ccc3c(c1)OCO3)C(=O)[C@H](CC(=O)N1CCCC1)C2	-23	·	·	·	·	3
CCOC(=O)Cn1c(COc2ccccc2OC)[n+](C)c2ccccc21	8	·	-18	6	-8	0
CCc1nc(SCC(=O)N2CCCc3ccccc32)c2oc3ccccc3c2n1	23	-2	-6	48*	-11	7
COc1cc(C(=O)N2CCN(c3cccc(C(F)(F)F)c3)CC2)ccc1OCC(=O)N1CCOCC1	4	·	·	·	·	7
COc1ccc(-c2[nH]nc3nc(N4CCN(C(=O)c5ccoc5)CC4)cc(C(F)(F)F)c23)cc1	49*	·	·	·	·	5
Cc1ccc(S(=O)(=O)N2CCN(C(=O)NCc3ccc(C(=O)O)cc3)CC2)cc1	-5	-9	-14	9	3	1
CCOCCCNC(=O)C(c1ccc(OC)cc1)N(Cc1ccc2c(c1)OCO2)C(=O)c1ccccn1 (centres undefined)	-4	-7	-24	17	-13	6
CC1=C(Nc2ccc(C(=O)O)cc2)C(=O)c2ccccc2C1=O	-6	-5	-14	44*	-2	-1
O=C(NCc1ccccc1Cl)NCc1ccccc1Cl	-36	-6	-18	0	7	0
O=S(=O)(Nc1nccs1)c1ccc(NCc2cc(Br)cc(Br)c2O)cc1	7	-11	-10	15	-4	12
O=C1CC(N2CCN(c3nc4ccccc4s3)CC2)C(=O)N1Cc1cccs1 (centres undefined)	22	20*	-26	18	-21	20
COc1ccc(CCC(=O)OCC(=O)Nc2sccc2C(N)=O)cc1	28	·	55*	11	33*	11
O=S(=O)(c1ccc2c(c1)OCCO2)N1CCN(c2ncnc3sccc23)CC1	13	14	20	61	40*	10
Brc1ccc2[nH]c3c(N4CCc5ccccc5C4)ncnc3c2c1	·	3	44*	13	47*	·
COc1ccc(CN2C(=O)NC3(CCOc4ccccc43)C2=O)cc1F (centres undefined)	9	18	-27	12	-4	10
COc1ccc(CCNC(=O)c2cc3c(=O)n4ccccc4nc3n(C3CCCCC3)c2=N)cc1OC	-13	6	-26	26	-16	0
CCN(C1CCCCC1)S(=O)(=O)c1ccc(S(=O)(=O)NCc2ccncc2)cc1	1	21*	0	34	6	18
CCc1nnc(NC(=O)C2Cc3ccccc3CN2S(=O)(=O)CC)s1 (centres undefined)	10	-1	-37	19	-5	0
Cc1ccc(CSc2nnc(-c3ccc4c(c3)OCO4)o2)cc1	7	-9	-24	-5	3	7
Cn1c(=O)c2cc(NCc3ccccc3)nnc2n(C)c1=O	2	-2	-17	48*	-9	10
c1ccc(Oc2ccc(-c3ccnc4nc(N5CCN(c6ccccc6)CC5)nn34)cc2)cc1	2	-4	-21	7	-14	5
COc1cc(/C=N/NC(=O)c2ccc(CSc3nc4ccccc4[nH]3)cc2)cc(OC)c1OC	52*	3	-17	6	-12	14
O=C(NC(NC(=S)Nc1ccc(Cl)cc1Cl)C(Cl)(Cl)Cl)c1cccc([N+](=O)[O-])c1 (centres undefined)	-10	27	42*	26	41*	15
